Screens from PubChem.
APJ agonist: agonists of human apelin receptor APJ, primary screen, CHO-K1 cells, PathHunter beta-arrestin, luminescence; P35414; hit rate 0.11% among 330,000; 0% DMSO wells, 100% apelin; activation, % at 20 µM;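 active means activation more than six SD over the plate average, tested at 20 µM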;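 further: 0% = DMSO alone and 100% = apelin-13 at 10 nM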
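Assay system: CHO-K1 APJ beta-arrestin complementation cell line / Compound: single test compound dose, 20 µM final, 1% DMSO / Times: overnight seeding, 90 min compound at 25 °C, 1 h detection / Technique: beta-gal luminescence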
APJ antagonist: antagonists of human apelin receptor APJ, primary screen, CHO-K1 cells, beta-arrestin complementation, luminescence; P35414; inhibition, % at 20 µM; hit rate 0.32% among 330,000;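 active means inhibition above about 40% at 20 µM, limit read from the data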;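 further: cells challenged with 10 nM apelin-13 agonist together with compound; plate controls were apelin-13 plus DMSO wells for no effect and DMSO wells lacking apelin-13 for full effect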
CCR6 antag: CCR6 receptor antagonists, primary screen, cell-based, CHO-K1, luminescence, beta-arrestin, uHTS; C-C chemokine receptor type 6 (Homo sapiens), P51684; CHO-K1 CCR6 PathHunter beta-arrestin, CCL20-stimulated; inhibition, % at 20 µM; hit rate 0.49% among 340,000;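 active means compounds whose inhibition of the agonist-driven luminescence signal at 20 µM reaches about 50%, limit read from the data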;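 further: cells stimulated with CCL20 at 14 nM final; plate controls were DMSO with CCL20 for no effect and DMSO without agonist for full effect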
Target sequence (P51684 whole entry, looked up): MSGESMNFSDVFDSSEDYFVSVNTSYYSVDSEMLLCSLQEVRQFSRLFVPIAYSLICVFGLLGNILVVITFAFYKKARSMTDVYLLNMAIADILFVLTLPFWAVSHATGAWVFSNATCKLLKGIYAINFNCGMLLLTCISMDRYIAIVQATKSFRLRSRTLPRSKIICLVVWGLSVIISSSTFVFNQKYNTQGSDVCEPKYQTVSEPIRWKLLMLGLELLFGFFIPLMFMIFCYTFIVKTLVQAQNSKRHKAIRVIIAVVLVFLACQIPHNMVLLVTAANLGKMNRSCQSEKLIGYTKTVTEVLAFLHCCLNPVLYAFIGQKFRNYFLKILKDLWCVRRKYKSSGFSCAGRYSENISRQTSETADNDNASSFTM
CXCR6 inh: CXCR6 receptor inhibitors, primary screen, cell-based, beta-arrestin, luminescence, CHO-K1 PathHunter, 1536-well | C-X-C chemokine receptor type 6 (Homo sapiens), O00574 | inhibition, % at 20 µM | hit rate 0.36% among 360,000; in the data active means inhibition above about 34%, passing the limit was not always enough;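 further: antagonist mode with CXCL16 agonist at 10 nM final; 0% = 10 nM CXCL16 with DMSO and 100% = unstimulated wells without agonist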
EBI2 block: EBI2 receptor antagonists, beta-arrestin recruitment, primary screen, cell-based, luminescence, 7a,25-OHC stimulation, uHTS. 7a,25-OHC stimulated. inhibition, % at 5 µM. hit rate 0.81% among 360,000; in the data active means inhibition above about 38%;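 further: enzyme fragment complementation signal reports receptor beta-arrestin coupling in cells; 0% = agonist plus DMSO wells and 100% = wells without agonist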
APJ antag confirm: APJ antagonists blocking beta-arrestin recruitment, confirmation, cell-based, luminescence, single concentration, uHTS hits; shares compounds with APJ antagonist; antagonist mode; inhibition, % at 20 µM; hit rate 66% among 950; AID 2766, 2010; in the data active means inhibition above about 50%
Starred values were filed as active, the others as inactive; nt = not tested or not shown. Most compounds without a hit are left out; they make up all but 1.5% or so of the library.

SMILES | APJ agonist | APJ antagonist | CCR6 antag | CXCR6 inh | EBI2 block | APJ antag confirm
COc1ccc(C(=O)N/N=C/c2sc(N3CCOCC3)nc2-c2ccccc2)cc1OC | -1 | -15 | -10 | 2 | -9 | nt
CC(Oc1ccc(Cl)cc1)C(=O)NCC1CCCO1 (stereo unspecified) | -1 | 13 | 21 | -1 | -7 | nt
CC(C)(C)OC(=O)CC[C@@H](C(=O)NCCCCCCCCCCC(=O)N1CCN(C(=O)OC(C)(C)C)CC1)n1cc(CCCCCNC(=O)OC(C)(C)C)nn1 | 0 | -3 | 24 | 21 | -4 | nt
O=C(CNc1ccccc1C(=O)O)c1ccccc1 | -14 | 41* | 79* | 68* | 1 | 149*
Cc1ccnc(NC(=O)c2ccc(S(=O)(=O)NCc3ccco3)cc2)c1 | 5 | -16 | 3 | -18 | 12 | nt
COc1ccc(-c2cc(-c3ccccc3)nc(NN)n2)cc1OC | -13 | 57* | 86* | 43* | 13 | 129*
CN(C)CC(=O)c1ccc(-c2ccccc2)cc1 | -11 | 46* | 30 | 9 | 0 | 73*
NC(=O)NNc1ncc(C(F)(F)F)cc1Cl | -4 | 4 | 10 | -4 | -10 | nt
O=C(Cn1nnc2ccccc21)OCC(=O)c1ccc(Cl)c(Cl)c1 | -9 | 91* | 73* | 25 | 13 | 111*
O=C(C(c1ccccc1)N1CCOCC1)N1CCOCC1 (stereo unspecified) | 1 | 10 | 14 | -10 | -3 | nt
CCC1CCCCN1CCCn1c(=S)[nH]c2ccccc2c1=O (stereo unspecified) | -1 | 17 | 37 | 2 | 4 | nt
CCOC(=O)C1CCCN(c2c(NCCN(CC)c3ccccc3)c(=O)c2=O)C1 (stereo unspecified) | 0 | 40* | 8 | 3 | -1 | 4
COC(=O)c1[nH]c(=O)c2ccccc2c1O | -17 | 43* | 68* | 0 | 10 | -12
O=C(CNC(=O)c1ccco1)NCC(=O)OCC(=O)c1ccc(Cl)c([N+](=O)[O-])c1 | -33 | 82* | 89* | 58* | 12 | 147*
CCN(C(=O)COC(=O)c1cccnc1SC)C1CCCCC1 | -1 | 8 | 4 | -6 | 13 | nt
Cc1cc([N+](=O)[O-])ccc1NC(=S)NC(=O)C(c1ccccc1)c1ccccc1 | -11 | 42* | 53* | 35 | 19 | 52*
CC(C)C(=O)Nc1cccc(C(=O)OCC(=O)c2ccc(Cl)cc2Cl)c1 | -5 | 49* | 36 | 2 | 21 | 50*
CC(=O)c1ccc(OC(C)c2nc3ccccc3s2)cc1 (stereo unspecified) | -3 | 24 | 17 | 1 | 13 | nt
CCOc1ccc(-c2nnn(CC(=O)NCc3ccccc3)n2)cc1 | -2 | 9 | 0 | -3 | 11 | nt
COc1ccc2nc(NC(=O)CSC3=NCCS3)sc2c1 | -3 | 41* | 16 | 0 | 2 | -13
O=C(O)c1ccc(Nc2ccc([N+](=O)[O-])c3nonc23)cc1 | -9 | 42* | 59* | 34 | 10 | 76*
C=CCc1cc(C=O)cc(OCC)c1O | 2 | -42 | 0 | -5 | -12 | nt
CC(C(=O)Nc1ccccc1)N(C)Cc1cccs1 (stereo unspecified) | -3 | 1 | 16 | 10 | 4 | nt
S=C(NNC(=S)Nc1ccc(Cl)cc1)NNc1ccccc1 | nt | nt | nt | 22 | 32 | nt
COc1ccc(NC(=S)NNC(=S)Nc2cccc(C(F)(F)F)c2)cc1 | -4 | 16 | 39 | 23 | 29 | nt
SMILES | APJ agonist | APJ antagonist | CCR6 antag | CXCR6 inh | EBI2 block | APJ antag confirm
Cc1cc(Nc2nc3ccccc3nc2Cl)n(-c2ccc([N+](=O)[O-])cc2)n1 | -12 | 49* | 56* | 33 | 40 | -2
O=C(NCc1cccnc1)c1ccc(-c2ccc(Cl)cc2)o1 | -2 | 0 | 5 | 3 | 3 | nt
CC12CCC(=O)C=C1CCC1C2CCC2(C)C1CC1C3C(=O)N(Cc4ccccc4)C(=O)C3CC(=O)C12 (stereo unspecified) | nt | nt | 18 | 13 | 10 | nt
O=[N+]([O-])c1cc(S(=O)(=O)Nc2cccc(Cl)c2)ccc1N/N=C/c1ccc(N2CCOCC2)cc1 | -12 | 48* | 50* | 36 | 9 | 96*
O=C(OCn1ncc(Cl)c(Cl)c1=O)c1ccc(F)cc1 | -3 | 24 | nt | nt | nt | nt
Cn1c2ccccc2c2cc([N+](=O)[O-])ccc21 | -3 | 9 | 4 | 9 | 4 | nt
